Compound activity deposited in PubChem BioAssay by several laboratories.
Hits are enriched below; roughly 1.5% of the tested compounds scored in any of these assays.
TPT1 inh: C. albicans TPT1 enzyme inhibition. recombinant caTPT1, FP RNA substrate dephosphorylation. inhibition, % at 5 µM. 300,000 compounds, 0.81% hits;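 active = inhibition above the mean of all tested compounds plus 3 SD, set per screening campaign, cut at about 24% in these data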
HNF4A DNA FP: change in binding of human HNF4 alpha to DNA | P41235 | HNF4a-FITC DNA binding, fluorescence polarization, 1 h | AID 1224865 | activity change, % at 10 µM | 360,000 compounds, 0.3% hits; in the data active = activity change above about 30%, passing the limit was not always enough
CSN inh: blocks human CSN-mediated cullin deneddylation | Q92905 | Purified CSN, SCF-Nedd8-OG deneddylation, fluorescence polarization | inhibition, % at 12.5 µM | 360,000 compounds, 0.38% hits;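 active = pattern-corrected inhibition above about 35%, with an unprinted fluorescence ratio check between 0.5 and 1.5, limit read from the data, passing the limit was not always enough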
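Detection – fluorescence polarization · System – HEK293T-derived human Csn5 enzyme · Controls – substrate-only high control, full reaction low control · Timing – 90 min, room temperature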
Rpn11 block: inhibitors of human proteasome Rpn11; AID 588493; 360,000 compounds, 0.59% hits; calls only at 20 µM; human 26S proteasome, Ub4-pepOG fluorescence polarization; 20S core pre-blocked with epoxomicin; O00487;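 active = inhibition at 20 µM, scaled to each plate's controls, above about 33%, limit read from the data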
Target sequence (O00487 whole entry, looked up): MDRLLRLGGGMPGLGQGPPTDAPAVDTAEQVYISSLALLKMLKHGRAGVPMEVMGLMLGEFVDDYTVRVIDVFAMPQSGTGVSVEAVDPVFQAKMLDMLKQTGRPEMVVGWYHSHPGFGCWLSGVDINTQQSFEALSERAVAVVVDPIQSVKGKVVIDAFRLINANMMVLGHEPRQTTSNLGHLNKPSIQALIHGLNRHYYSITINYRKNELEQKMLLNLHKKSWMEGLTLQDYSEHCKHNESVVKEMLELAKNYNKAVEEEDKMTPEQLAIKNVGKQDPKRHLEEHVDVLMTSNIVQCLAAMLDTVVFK
TPT1 inh confirm: TPT1 (C. albicans) inhibition, confirmation; shares compounds with TPT1 inh; recombinant caTPT1, fluorescence polarization, RNase T1 coupled; inhibition, % at 5 µM; 2,400 compounds, 74% hits; AID 2149;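 active = inhibition above the primary screen limit, the mean inhibition of all tested compounds plus 3 SD, cut at about 25% in these data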
RNase T1 inh: blocks Aspergillus oryzae RNase T1, a TPT1 counter-screen. shares compounds with TPT1 inh. RNase T1 cleavage, fluorescence polarization, 1536-well. inhibition, % at 5 µM. 2,400 compounds, 83% hits. AID 2153;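 active = inhibition above the solvent-only control well mean plus 3 SD, limit set per screening run, cut at about 23% in these data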;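 note: inhibitors block cleavage so intact labeled substrate keeps polarization high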
Target sequence (P00651 whole entry, looked up): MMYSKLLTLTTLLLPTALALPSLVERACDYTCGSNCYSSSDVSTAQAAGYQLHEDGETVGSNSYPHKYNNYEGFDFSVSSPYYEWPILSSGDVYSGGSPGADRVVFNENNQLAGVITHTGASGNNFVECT
Numbers stand for hits; i = inactive; nt = not tested or not shown; + = active, no number.

SMILES	TPT1 inh	HNF4A DNA FP	CSN inh	Rpn11 block	TPT1 inh confirm	RNase T1 inh
CC1(C)CN(CCc2ccccc2)C(=O)[C@H]1CC(=O)Nc1ccccc1	nt	i	i	i	nt	nt
COc1ccc(C(=O)/C=C/Nc2ccc(S(=O)(=O)Nc3cc(OC)nc(OC)n3)cc2)c(OC)c1	36.1	i	i	i	38.9	49.5
CCOC(=O)N1CCN(c2cc(=O)n(-c3cccc(Br)c3)c(=O)[nH]2)CC1	i	i	i	i	nt	nt
CC(=O)c1cc(NC(=O)c2ccc(C)cc2)c(=O)oc1/C=C/N(C)C	156.1	96.0	60.5	nt	133.6	135.0
Nc1ccc2c(c1)C/C(=C/c1ccco1)C2=O	26.3	i	i	i	i	i
CC1(C(=O)NCCc2c[nH]c3ccccc23)CCN1CC1CCCCC1 (centres undefined)	nt	i	i	i	nt	nt
Cc1ccc(CS(=O)(=O)Cc2ccc(C(=O)NCc3cccs3)o2)cc1	i	i	i	i	nt	nt
Fc1ccc(C2CC(c3ccco3)=NN2c2ccccc2)cc1 (centres undefined)	i	i	i	i	nt	nt
CCN(CC)c1nc(C)c(C(=S)Nc2cc([N+](=O)[O-])ccc2Cl)s1	28	47	i	nt	61	73
CC(C)(C)OC(=O)N1CCCC(C(=O)Nc2ccc(C(=O)N3CCCC3)cc2)C1 (centres undefined)	nt	i	i	i	nt	nt
COC1=C/C(=C/c2c(N)n3c(nc2=O)sc2cc(S(C)(=O)=O)ccc23)C=CC1=O	54	96	i	nt	147	143
CC(=NNC(=O)c1ccncc1)c1ccccc1O	nt	i	i	i	nt	nt
O=C1CSc2ccc(S(=O)(=O)N3CCN(c4ccccc4F)CC3)cc2N1	28.0	i	i	i	i	i
CCCN1C(=O)/C(=C/c2ccc(N3CCOCC3)cc2)NC1=S	138.5	90.5	i	nt	142.7	139.0
COc1cc(C2CC(=O)Nc3cc(C)c(C)cc32)cc(OC)c1OC (centres undefined)	i	i	i	i	nt	nt
O=C1N/C(=N\S(=O)(=O)c2ccccc2)S/C1=C\c1cc([N+](=O)[O-])ccc1O	76.1	i	i	nt	78.2	82.9
COc1cc(/C=C2/S/C(=N/S(=O)(=O)c3ccccc3)NC2=O)c([N+](=O)[O-])cc1OC	i	i	i	i	nt	nt
CC(=O)N1c2ccc(S(=O)(=O)N3CCC(C(=O)N4CCCC(C)C4)CC3)cc2CC1C (centres undefined)	i	i	i	i	nt	nt
CS(=O)(=O)c1ccc2c(c1)sc1nc(=O)c(/C=C3/C=CC(=O)C(O)=C3)c(N)n12	45	i	i	nt	98	104
COC(=O)C1CC(=O)c2ccsc2C1 (centres undefined)	64.5	i	i	i	i	i
O=C(O)c1ccc(N2C(=O)/C(=C/C=C/c3ccccc3)SC2=S)cc1	i	i	i	i	nt	nt
CC(NCC(=O)Nc1ccccc1C(=O)NC1CC1)c1cccc(C(F)(F)F)c1 (centres undefined)	nt	i	i	i	nt	nt
CCOC(=O)C1=C(O)CSC1=Nc1ccccc1	26.8	i	i	i	i	27.4
O=c1c2ccccc2nc(/C=C/c2ccc([N+](=O)[O-])cc2)n1CCCO	i	i	i	i	nt	nt
CC(OC(=O)/C(C#N)=C/c1ccc(N(C)C)cc1)C(=O)N(C)Cc1ccccc1 (centres undefined)	107.1	i	i	nt	114.8	114.1
SMILES	TPT1 inh	HNF4A DNA FP	CSN inh	Rpn11 block	TPT1 inh confirm	RNase T1 inh
CN1/C(=C/C2CC(=O)N(c3cccc4ccccc34)C2=O)C(C)(C)c2ccccc21 (centres undefined)	37.5	i	i	nt	54.5	67.9
O=C(C[C@H]1C[C@@H]2c3cc(NC(=O)Nc4ccccc4F)ccc3O[C@@H]2[C@H](CO)O1)NCc1ccccn1	nt	i	i	i	nt	nt
O=c1oc2c(O)c(O)cc3c(=O)oc4c(O)c(O)cc1c4c23	81.5	i	i	i	91.8	i
CCOc1cc(/C=C2\CCCC(C(=O)C(F)(F)F)=C2O)ccc1O	35.8	i	i	i	44.0	58.3
O=C(N/N=C/c1c(O)ccc2ccccc12)c1cccnc1	64	43	i	nt	99	98
COc1ccc(OCC(=O)Nc2ccc3c(c2)nc(CN2CCCC2)n3C)cc1	i	i	i	i	nt	nt
CCCN1C(=O)/C(=C/c2ccc(OCC(=O)OCC)cc2)NC1=S	nt	i	i	i	nt	nt
CNC(=O)/C(C#N)=C/c1c(N2CCCCCC2)nc2ccccn2c1=O	36.0	i	i	i	51.4	60.2
COc1ccc(NC(=O)/C(C#N)=C\c2ccc(N3CCOCC3)o2)cc1	+	i	i	nt	198.4	177.4
CC(C)Oc1ccc(CN2CCC(n3nccc3NC(=O)CCc3ccccc3)CC2)cc1	i	i	i	i	nt	nt
O=c1[nH]c2ccccc2nc1/C=C/c1ccc(F)cc1	57	44	i	nt	74	83
O=[N+]([O-])c1cccc(C2NCC(c3ccccc3Cl)c3c2[nH]c2ccccc32)c1 (centres undefined)	130.6	i	i	i	i	i
CNC(=O)c1ccc(-c2sc3nc(N4CCOCC4)c4c(c3c2N)CC(C)(C)OC4)o1	i	i	i	i	nt	nt
C=CCOc1ccc(/C=C/C(=O)OCC(=O)N(C)C2CCS(=O)(=O)C2)cc1 (centres undefined)	i	i	i	i	nt	nt
CCOC(=O)C1=NNC(C(=O)OCC)C1C(=O)OCC (centres undefined)	nt	i	i	i	nt	nt
Cc1cccc(N(CC(=O)NCCSCc2ccco2)S(=O)(=O)c2ccccc2)c1	i	i	i	i	nt	nt
O=C(Nc1ccc(N2CCOCC2)cc1)c1cc2ccccc2o1	i	i	i	i	nt	nt
CC1CC/C(=C\c2ccc3c(c2)OCO3)C(=O)/C1=C/c1ccc2c(c1)OCO2 (centres undefined)	30.8	i	i	i	i	i
O=[N+]([O-])c1ccc(N2CCN(Cc3ccccc3)CC2)nc1	i	i	i	i	nt	nt
O=C1NC(=Nc2ccccc2Cl)S/C1=C\c1cccc([N+](=O)[O-])c1O	28.3	i	i	i	41.7	54.6
CS(=O)(=O)N1CC2CCCN2c2cc(C(F)(F)F)ccc21 (centres undefined)	27.7	i	i	i	i	i
O=C(O)/C=C/c1ccc2ccccc2n1	i	i	i	i	nt	nt
CCS(=O)(=O)NC(=O)C1(C)CCN1C(=O)Cc1ccc(Cl)cc1Cl (centres undefined)	nt	i	i	i	nt	nt
CCN1/C(=C/c2cccc[n+]2C)Sc2ccc(OC)cc21	i	i	i	i	nt	nt
CCn1c(O)c(N=NC(=O)C(O)c2ccccc2)c2ccccc21 (centres undefined)	i	i	i	i	nt	nt
Cc1ccc(C(=O)NC(=S)Nc2ccc(-c3ccc(CO)o3)cc2)cc1	i	i	i	i	nt	nt
O=C1CN(CC(=O)Nc2cccc(Cl)c2Cl)c2ccccc2N1	34	35	i	nt	i	24
COc1ccc(-n2nc3c(N4CCC(C(=O)N5CCC(C)CC5)CC4)nnc(C)c3c2C)cc1	79.0	99.3	63.9	nt	71.9	81.1
CCN1CCc2c(sc(NC(=O)c3ccc(S(=O)(=O)N4CCOCC4)cc3)c2C(N)=O)C1	i	i	i	i	nt	nt
COc1ccc(S(=O)(=O)N(C)C[C@@H]2Oc3c(NS(=O)(=O)c4cn(C)cn4)cccc3C(=O)N([C@@H](C)CO)C[C@@H]2C)cc1	nt	i	i	i	nt	nt
